Values after ≈ are worked out from the molar mass of the structure shown.
Tests used:
Assay type in all cases: functional, cell-based
MCF7 = test: Cytotoxicity against human MCF7 cells after 48 hrs by sulforhodamine B assay; settings: MCF7, 48 h
Summary of the method: (§1)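 Cells seeded at 10^4 per well and allowed to attach for 24 h, then exposed to compound at 0, 1, 2.5, 5 and 10 μg/ml, triplicate wells per dose, 48 h at 37 °C, 5% CO2. Fixed, stained with sulforhodamine B, excess dye removed with acetic acid, bound dye dissolved in Tris EDTA, absorbance read. IC50 (μg/ml, 50% survival reduction) taken from triplicate dose–response curves.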

HepG2 = test: Cytotoxicity against human HepG2 cells after 48 hrs by sulforhodamine B assay; settings: HepG2, 48 h; summary of the method: as §1
HCT-116 = test: Cytotoxicity against human HCT116 cells after 48 hrs by sulforhodamine B assay; settings: HCT-116, 48 h; summary of the method: as §1

Compound: COc1cccc2c1C(=O)c1c(O)c3c(c(O)c1C2=O)C[C@@](O)(C(=O)CO)C[C@@H]3O[C@H]1C[C@H](N)[C@H](O)[C@H](C)O1 [DOXORUBICIN]
- IC90 (MCF7): 8.77 µg/mL (≈ 16.1 µM)
- IC50 (HepG2): 0.59 µg/mL (≈ 1.09 µM)
- IC90 (HepG2): 6.82 µg/mL (≈ 12.5 µM)
- IC50 (HCT-116): 0.65 µg/mL (≈ 1.2 µM)
- IC90 (HCT-116): 7.32 µg/mL (≈ 13.5 µM)

Compound: Nc1c(-c2nc3cc(C(=O)O)ccc3[nH]2)sc(=S)n1Cc1ccccc1
- IC50 (MCF7): 3.51 µg/mL (≈ 9.18 µM)
- IC90 (MCF7): 14.1 µg/mL (≈ 36.8 µM)
- IC50 (HepG2): 0.55 µg/mL (≈ 1.44 µM)
- IC90 (HepG2): 7.53 µg/mL (≈ 19.7 µM)
- IC50 (HCT-116): 4.23 µg/mL (≈ 11.1 µM)
- IC90 (HCT-116): 14 µg/mL (≈ 36.7 µM)

Compound: N#C/C(=C1\SCCCN1c1ccccc1)c1nc2cc(C(=O)O)ccc2[nH]1
- IC50 (MCF7): 4.04 µg/mL (≈ 10.7 µM)
- IC90 (MCF7): 15 µg/mL (≈ 39.9 µM)
- IC50 (HepG2): 1.87 µg/mL (≈ 4.97 µM)
- IC90 (HepG2): 8.8 µg/mL (≈ 23.4 µM)
- IC50 (HCT-116): 9.39 µg/mL (≈ 24.9 µM)
- IC90 (HCT-116): 14.7 µg/mL (≈ 39.1 µM)

Compound: N#C/C(=C\c1ccc(F)cc1)c1nc2cc(Cl)ccc2[nH]1
- IC50 (MCF7): 3.41 µg/mL (≈ 11.5 µM)
- IC90 (MCF7): 13.3 µg/mL (≈ 44.8 µM)
- IC50 (HepG2): 0.55 µg/mL (≈ 1.85 µM)
- IC90 (HepG2): 7.62 µg/mL (≈ 25.6 µM)
- IC50 (HCT-116): 8.4 µg/mL (≈ 28.2 µM)
- IC90 (HCT-116): 14.8 µg/mL (≈ 49.8 µM)

Compound: N#C/C(=C1\SCC(=O)N1c1ccccc1)c1nc2cc(Cl)ccc2[nH]1
- IC50 (MCF7): 2.83 µg/mL (≈ 7.71 µM)
- IC90 (MCF7): 12.6 µg/mL (≈ 34.4 µM)
- IC50 (HepG2): 0.93 µg/mL (≈ 2.54 µM)
- IC90 (HepG2): 7.89 µg/mL (≈ 21.5 µM)
- IC50 (HCT-116): 3.72 µg/mL (≈ 10.1 µM)
- IC90 (HCT-116): 12 µg/mL (≈ 32.8 µM)

Compound: COc1ccccc1C1=CS/C(=C(\C#N)c2nc3cc(C(=O)O)ccc3[nH]2)N1c1ccc(Br)cc1
- IC50 (MCF7): 2.85 µg/mL (≈ 5.23 µM)
- IC90 (MCF7): 13.2 µg/mL (≈ 24.3 µM)
- IC50 (HepG2): 3.16 µg/mL (≈ 5.79 µM)
- IC90 (HepG2): 9.31 µg/mL (≈ 17.1 µM)
- IC50 (HCT-116): 3.75 µg/mL (≈ 6.88 µM)
- IC90 (HCT-116): 12.1 µg/mL (≈ 22.1 µM)

Compound: N#C/C(=C1\SC(=O)CN1C1CCCCC1)c1nc2cc(C(=O)O)ccc2[nH]1
- IC50 (MCF7): 3.83 µg/mL (≈ 10 µM)
- IC90 (MCF7): 15 µg/mL (≈ 39.3 µM)
- IC50 (HepG2): 1.35 µg/mL (≈ 3.53 µM)
- IC90 (HepG2): 9.15 µg/mL (≈ 23.9 µM)
- IC50 (HCT-116): 5.52 µg/mL (≈ 14.4 µM)
- IC90 (HCT-116): 14.1 µg/mL (≈ 36.9 µM)

Compound: N#CC(=C1CCCCC1)c1nc2cc(C(=O)O)ccc2[nH]1
- IC50 (MCF7): 2.15 µg/mL (≈ 7.64 µM)
- IC90 (MCF7): 11.7 µg/mL (≈ 41.6 µM)
- IC50 (HepG2): 1.65 µg/mL (≈ 5.87 µM)
- IC90 (HepG2): 8.61 µg/mL (≈ 30.6 µM)
- IC50 (HCT-116): 8.25 µg/mL (≈ 29.3 µM)
- IC90 (HCT-116): 14.2 µg/mL (≈ 50.4 µM)
